Molecular target: P2Y purinoceptor 4 (Homo sapiens, UniProt P51582)
Test: Antagonist activity at human P2Y4 receptor transfected in human 1321N1 cells assessed as inhibition of UTP-activated intracellular calcium mobilization preincubated for 30 mins followed by UTP addition by fluo-4-dye based fluorescence assay
Type: functional, cell-based
Method in brief: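 1321N1 astrocytoma cells stably expressing the human P2Y subtype, grown in DMEM with 10 % FCS and 200 μg/mL G418 at 37 °C. Plated 50,000 cells/well about 24 h before testing. Cells loaded with fluo-4 AM for 1 h, then placed in HBSS and preincubated 30 min with compound. Agonist was injected at about EC80: ADP 500 nM (P2Y1), UTP 500 nM (P2Y2, P2Y4), UDP 750 nM (P2Y6). Fluorescence read at ex 488/em 525 nm. At least three independent experiments in duplicate. IC50 obtained by nonlinear regression.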

Sequence of P2Y purinoceptor 4 (P51582 whole entry): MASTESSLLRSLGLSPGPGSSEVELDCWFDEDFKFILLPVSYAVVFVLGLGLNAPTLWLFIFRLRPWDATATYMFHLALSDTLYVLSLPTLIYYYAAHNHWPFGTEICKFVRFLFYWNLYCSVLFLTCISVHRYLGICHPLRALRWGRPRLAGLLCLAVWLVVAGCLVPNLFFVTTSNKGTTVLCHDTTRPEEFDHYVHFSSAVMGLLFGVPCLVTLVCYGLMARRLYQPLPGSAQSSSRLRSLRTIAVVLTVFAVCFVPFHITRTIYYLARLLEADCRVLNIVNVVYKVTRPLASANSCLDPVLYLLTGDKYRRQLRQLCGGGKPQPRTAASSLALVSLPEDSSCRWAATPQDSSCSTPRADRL

IC50 [µM] | Compound
23.4 | Nc1c(S(=O)(=O)O)cc(Nc2cccc(C(=O)O)c2)c2c1C(=O)c1ccccc1C2=O
1.94 | Nc1c(S(=O)(=O)O)cc(Nc2ccc(Oc3ccccc3)cc2)c2c1C(=O)c1ccccc1C2=O
0.373 | Nc1c(S(=O)(=O)O)cc(Nc2ccc(Oc3ccc(Cl)cc3)cc2)c2c1C(=O)c1ccccc1C2=O
3.21 | CCc1ccc(Nc2cc(S(=O)(=O)O)c(N)c3c2C(=O)c2ccccc2C3=O)cc1
1.18 | Nc1c(S(=O)(=O)O)cc(Nc2ccc(Sc3ccccc3)cc2)c2c1C(=O)c1ccccc1C2=O
3.3 | Nc1c(S(=O)(=O)O)cc(Nc2ccc(Br)cc2)c2c1C(=O)c1ccccc1C2=O
1.76 | Nc1c(S(=O)(=O)O)cc(Nc2ccc(Oc3ccc(Br)cc3)cc2)c2c1C(=O)c1ccccc1C2=O
7.42 | Nc1c(S(=O)(=O)O)cc(Nc2cccc3ccccc23)c2c1C(=O)c1ccccc1C2=O
3.45 | Nc1c(S(=O)(=O)O)cc(Nc2ccc(Cc3ccccc3)cc2)c2c1C(=O)c1ccccc1C2=O
2.59 | COc1ccc(Nc2cc(S(=O)(=O)O)c(N)c3c2C(=O)c2ccccc2C3=O)cc1
1.69 | Nc1c(S(=O)(=O)O)cc(Nc2ccc(Oc3ccc(F)cc3)cc2)c2c1C(=O)c1ccccc1C2=O
3.03 | Nc1c(S(=O)(=O)O)cc(Nc2ccc(Cl)cc2)c2c1C(=O)c1ccccc1C2=O
1.91 | Nc1c(S(=O)(=O)O)cc(Nc2ccc(Nc3ccccc3)cc2)c2c1C(=O)c1ccccc1C2=O
2.34 | Nc1c(S(=O)(=O)O)cc(Nc2cccc(Cl)c2)c2c1C(=O)c1ccccc1C2=O
4.04 | Nc1c(S(=O)(=O)O)cc(Nc2ccc(F)cc2)c2c1C(=O)c1ccccc1C2=O
0.625 | Nc1c(S(=O)(=O)O)cc(Nc2ccc(Nc3nc(Cl)nc(Nc4ccc(S(=O)(=O)O)cc4)n3)c(S(=O)(=O)O)c2)c2c1C(=O)c1ccccc1C2=O
> 100 | Nc1c(S(=O)(=O)O)cc(Nc2ccc(F)cc2C(=O)O)c2c1C(=O)c1ccccc1C2=O [listing 2 of 2 here]

The next lines start with the molecule.

Compound | IC50 [µM]
COc1cccc(Nc2cc(S(=O)(=O)O)c(N)c3c2C(=O)c2ccccc2C3=O)c1 | 1.7
CCCc1cccc(Nc2cc(S(=O)(=O)O)c(N)c3c2C(=O)c2ccccc2C3=O)c1 | 2.99
COc1cc(Nc2cc(S(=O)(=O)O)c(N)c3c2C(=O)c2ccccc2C3=O)cc(OC)c1 | 9.25
Nc1c(S(=O)(=O)O)cc(Nc2ccc(F)cc2C(=O)O)c2c1C(=O)c1ccccc1C2=O [listing 1 of 2 here] | > 100
Cc1ccccc1Nc1cc(S(=O)(=O)O)c(N)c2c1C(=O)c1ccccc1C2=O | 3.49
Cc1cc(C)cc(Nc2cc(S(=O)(=O)O)c(N)c3c2C(=O)c2ccccc2C3=O)c1 | 6.45
Nc1c(S(=O)(=O)O)cc(Nc2cc(F)cc(F)c2)c2c1C(=O)c1ccccc1C2=O | 12.5
Cc1ccc(Nc2cc(S(=O)(=O)O)c(N)c3c2C(=O)c2ccccc2C3=O)c(C)c1 | 3.58
COc1ccc(Nc2cc(S(=O)(=O)O)c(N)c3c2C(=O)c2ccccc2C3=O)cc1OC | 4.98
COc1cc(Nc2cc(S(=O)(=O)O)c(N)c3c2C(=O)c2ccccc2C3=O)ccc1Cl | 3.37
Cc1cccc(Nc2cc(S(=O)(=O)O)c(N)c3c2C(=O)c2ccccc2C3=O)c1C | 2.63
Cc1cccc(Nc2cc(S(=O)(=O)O)c(N)c3c2C(=O)c2ccccc2C3=O)c1 | 2.22
Nc1c(S(=O)(=O)O)cc(NCc2ccccc2)c2c1C(=O)c1ccccc1C2=O | 14.4
Nc1c(S(=O)(=O)O)cc(Nc2ccccc2C(=O)O)c2c1C(=O)c1ccccc1C2=O | 6.1
COc1cc(Nc2cc(S(=O)(=O)O)c(N)c3c2C(=O)c2ccccc2C3=O)ccc1F | 1.54
CCc1cccc(Nc2cc(S(=O)(=O)O)c(N)c3c2C(=O)c2ccccc2C3=O)c1 | 1.51
COc1ccccc1Nc1cc(S(=O)(=O)O)c(N)c2c1C(=O)c1ccccc1C2=O | 3.98
Cc1ccc(C)c(Nc2cc(S(=O)(=O)O)c(N)c3c2C(=O)c2ccccc2C3=O)c1 | 11.2
O=C1c2ccccc2C(=O)c2c(Nc3cccc(F)c3)cc(S(=O)(=O)O)cc21 | 30
Nc1c(S(=O)(=O)O)cc(Nc2ccccc2Cl)c2c1C(=O)c1ccccc1C2=O | 9.34
